Screening data from PubChem.
Rows were chosen to be rich in hits. Some 2.7% of all compounds tested hit in one or more screens of this group.
NR1D1 modulator: modulators of human Rev-erb alpha DNA binding. AID 1259318. Rev-erbα–FITC-DNA binding, fluorescence polarization, 90 min. P20393. activity, % at 10 µM. hit rate 0.79% among 370,000;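 active = activity above about 14%, limit read from the data; passing the limit was not always enough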;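 note: 0% = DMSO wells with 35 nM protein and 100% = DMSO wells with 750 nM protein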
Target sequence (P20393 whole entry, looked up): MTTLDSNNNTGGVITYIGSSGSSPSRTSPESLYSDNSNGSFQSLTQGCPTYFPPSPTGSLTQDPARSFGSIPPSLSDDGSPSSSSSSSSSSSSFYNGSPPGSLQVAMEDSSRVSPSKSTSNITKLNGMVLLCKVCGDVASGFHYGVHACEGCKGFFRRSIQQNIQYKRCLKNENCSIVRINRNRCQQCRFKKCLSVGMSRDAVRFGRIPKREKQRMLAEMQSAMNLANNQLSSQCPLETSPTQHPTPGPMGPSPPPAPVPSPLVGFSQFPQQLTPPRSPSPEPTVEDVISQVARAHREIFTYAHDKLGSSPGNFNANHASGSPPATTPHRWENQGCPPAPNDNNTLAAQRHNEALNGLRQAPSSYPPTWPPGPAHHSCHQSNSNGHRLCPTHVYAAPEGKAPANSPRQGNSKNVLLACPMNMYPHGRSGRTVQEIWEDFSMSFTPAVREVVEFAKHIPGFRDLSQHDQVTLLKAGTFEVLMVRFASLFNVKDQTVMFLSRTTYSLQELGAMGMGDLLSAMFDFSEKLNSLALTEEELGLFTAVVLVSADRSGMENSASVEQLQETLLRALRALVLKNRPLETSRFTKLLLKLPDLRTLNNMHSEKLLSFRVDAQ
MC4R ag barr: human MC4R agonism via beta-arrestin; P32245; U2OS MC4R beta-arrestin complementation, luminescence; percent of melanotan II response, DMSO zero; activation, % at 8.9 µM; hit rate 0.98% among 360,000; AID 540308;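 active = activation above a per-plate cutoff, the mean activation of sample wells on that plate plus 3 SD, cut at about 8% in these data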
NR2E3 ag-1: human photoreceptor-specific nuclear receptor agonism. Q9Y5X4. CHO-S Gal4-NCOR/VP16-NR2E3 two-hybrid, luciferase. inhibition of corepressor binding, % at 3.98 µM. hit rate 0.35% among 360,000;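 active = inhibition above the mean of all tested compounds plus 3 SD, cut at about 70% in these data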;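 note: 0% = DMSO with NR2E3 transfected cells and 100% = cells lacking NR2E3 construct; higher means lower luciferase signal from less NR2E3 corepressor binding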
MC4R antagonist: blocks human MC4R cAMP signaling; P32245; AID 540295; inhibition, % at 6.5 µM; hit rate 0.48% among 360,000; MC4R-expressing cells, MTII-stimulated cAMP, LANCE TR-FRET;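 active = inhibition above its plate's cutoff, the mean of tested wells on that plate plus 3 SD, cut at about 29% in these data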;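 note: 0% = Melanotan II alone and 100% = Melanotan II plus saturating MCL0020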
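material = U2OS cells stably expressing human melanocortin 4 receptor (MC4R) | also added = Melanotan II challenge | dosing = single nominal compound dose of 6.5 µM | detection = TR-FRET with Eu-cAMP and labeled anti-cAMP, 671 nm | replication = singlicate | timing = compound 30 min, challenge 1 h, detection 1 h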
PG9 binder: binds the HIV-1 gp120 antibody PG9; TR-FRET gp120-PG9 antibody binding; inhibition, % at 6.7 µM; hit rate 0.43% among 360,000; in the data active = inhibition above about 8.5%
NR2E3 ag-2: agonists of human nuclear receptor NR2E3 | Q9Y5X4 | GST-NR2E3/biotin-RetCOR TR-FRET, 1536-well | inhibition of corepressor binding, % at 4.78 µM | hit rate 0.12% among 320,000;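 active = percent inhibition above the cutoff of mean plus 3 SD of all tested compounds, set per screening campaign, cut at about 20% in these data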;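 note: 0% = DMSO wells and 100% = biotin wells as full block of FRET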
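System: GST-tagged NR2E3 plus biotinylated RetCOR corepressor; Amount: 1.35 nM GST-tagged NR2E3 final; Dosing: single nominal compound dose of 4.8 µM; Schedule: 5 h incubation at 4 °C; Technique: TR-FRET with europium anti-GST and streptavidin-D2, 340 nm excitation; Controls: biotin wells as high control, 0.6% DMSO wells as low control.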
MC4R barr ag: human MC4R beta-arrestin agonism confirmation | shares compounds with MC4R ag barr | U2OS MC4R beta-arrestin recruitment, luminescence; scaled DMSO 0%, Melanotan II 100% | activation, % at 8.9 µM | hit rate 31% among 2,400 | AID 602192;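 active = mean activation across replicates above the hit cutoff set in the earlier primary screen, cut at about 8% in these data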
MOR DOR agonist: OPRM1-OPRD1 heterodimer agonism counter-screen. hit rate 5.8% among 2,400. activation, % at 9.2 µM. U2OS PathHunter beta-arrestin, beta-gal luminescence; percent of deltorphin B response, DMSO zero. shares compounds with MC4R ag barr. AID 602194;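 active = mean activation across replicates exceeds the hit threshold derived in the earlier primary screen, cut at about 18% in these data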;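 note: 100% = deltorphin B at 0.9 µM final and 0% = DMSO alone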
Active calls of the source: *; · = no result given.

SMILES	NR1D1 modulator	MC4R ag barr	NR2E3 ag-1	MC4R antagonist	PG9 binder	NR2E3 ag-2	MC4R barr ag	MOR DOR agonist
CCCc1ccc(Oc2coc3cc(OCC(=O)Nc4ccccc4C)ccc3c2=O)cc1	7.0	22.2*	14.0	7.0	-3.2	0.1	14.7*	6.8
Cc1ccc(CSc2nnc(Nc3ccc(C)cc3)s2)cc1	3.7	18.6*	-14.5	14.4	-0.8	1.6	3.6	3.9
O=C(NC1CCCCC1)NC1(C(=O)N2CCN3CCCC3C2)CCCCC1 (centres undefined)	-6.2	0.7	-7.0	7.5	2.7	-3.3	·	·
COc1ccc2nc(C)cc(SCC(=O)N/N=C/c3cccc4ccccc34)c2c1	-7.8	18.8*	-21.2	7.4	0.4	1.1	6.7	4.7
COc1cccc(/C=C/C(=O)OCC(=O)NCCC2=CCCCC2)c1OC	2.7	-1.7	3.2	4.0	-1.4	·	·	·
CC(=O)N1CCn2c3c(c4cc(C)ccc42)CCCC31 (centres undefined)	3.7	-2.3	-13.3	16.2	-1.8	1.5	·	·
CCOc1ccc(/C=N/NC(=O)c2nnn(-c3nonc3N)c2-c2ccc(OCC)cc2)cc1	-3.2	-3.2	-15.0	1.6	-0.7	-4.9	·	·
O=C(N/N=C/c1cccc(OCc2ccccc2)c1)c1ccc(Br)cc1	0.3	17.4*	-1.6	5.2	-2.5	-2.1	-1.6	5.7
CN1/C(=C\C=C2/SC(=S)N(CC(=O)O)C2=O)C(C)(C)c2ccccc21	-13.9	-8.6	3.2	-3.6	-12.3	-0.1	·	·
COc1cc(COc2ccc(-c3nnco3)cc2)ccc1OC(F)F	0.1	11.9*	-3.2	2.1	-2.7	2.5	6.6	8.3
Cc1cc(-c2ccc(C(C)C)c(S(=O)(=O)N3CCN(c4ccccc4)CC3)c2)on1	-0.2	-5.8	-26.1	-16.8	1.4	-0.3	·	·
Cc1ccsc1-c1nc(-c2ccccc2)c(-c2ccccc2)[nH]1	7.9	10.3*	-20.4	-0.3	-0.7	-0.1	10.6*	5.2
Cc1ccc(CCNS(=O)(=O)c2cc3c(cc2C)n(C)c(=O)c(=O)n3C)cc1	-7.6	0.6	7.3	-1.3	-1.5	-0.9	·	·
COc1cc(/C=C(\C#N)c2nc3ccccc3s2)ccc1OCC(=O)Nc1ccccc1	·	48.9*	-17.6	2.6	·	4.9	30.5*	10.0
O=C(NCCCNc1ccc([N+](=O)[O-])cc1)C(F)(F)F	5.7	-2.6	0.6	1.9	-0.5	-1.3	·	·
CC(=O)Nc1cc(-c2ccc(CO)cc2)cn2c(-c3ccc(F)cc3)cnc12	-3.8	-1.9	4.8	8.0	-2.9	·	·	·
Cc1ccc(NC(=O)c2ccc(-c3nn(C)c(=O)c4ccccc34)cc2)cc1	13.3	21.8*	-8.3	9.6	1.6	4.0	-1.4	2.2
CCOc1ccc2oc(C(=O)OCC(=O)NCc3ccc(OC)cc3)c(C)c2c1	3.7	29.7*	-47.7	-2.8	-1.5	2.5	1.2	7.0
CCOC(=O)c1c(N)c2cc([N+](=O)[O-])ccc2n1C	6.3	15.7*	-30.2	-14.6	-10.7	1.0	5.3	4.8
Cc1ccc(C(=O)O/N=C(\N)c2ccccn2)cc1	3.2	-2.1	-75.1	4.0	-0.3	1.1	·	·
O=C(C1=C(O)C(=O)N(Cc2ccco2)C1c1cccc(O)c1)c1ccco1 (centres undefined)	-8.8	0.8	7.3	15.7	-1.0	3.9	·	·
C/C(=N\Nc1nc2ccccc2[nH]1)c1ccc2c(c1)OCO2	-2.6	15.4*	-30.5	-3.0	-4.9	-2.5	5.2	5.5
Nc1ccc(O)cc1C(=O)OCC(=O)c1ccc(C2CCCCC2)cc1	-2.5	21.3*	-13.1	6.6	-3.7	2.0	11.9*	13.8
O=C(Nc1ccncc1)c1cc(-c2ccc(Cl)cc2)nc2ccccc12	-3.0	·	·	·	·	·	·	·
Cc1[nH]c2c(ccc3cccnc32)c1C	5.0	0.4	-15.1	5.8	0.5	-0.2	·	·
SMILES	NR1D1 modulator	MC4R ag barr	NR2E3 ag-1	MC4R antagonist	PG9 binder	NR2E3 ag-2	MC4R barr ag	MOR DOR agonist
O=C(COC(=O)c1cc[n+]([O-])cc1)Nc1ccc(SC(F)F)cc1	-1.7	2.0	-33.0	3.0	-2.0	0.2	·	·
CC(=O)Nc1cc(-c2ccccc2)cn2c(-c3ccc(F)cc3)cnc12	0.5	26.0*	-32.3	12.0	-1.1	·	26.6*	3.0
O=C(Nc1ccccc1)c1nc[nH]c1C(=O)Nc1ccccc1F	-3.5	2.8	13.7	12.2	-1.1	·	·	·
CC(C)c1ccccc1NC(=S)N1CCN(S(=O)(=O)c2cccs2)CC1	-10.0	-1.7	-8.3	1.4	-1.9	-5.2	·	·
CCc1ccc(OCC(O)CN2CCN(c3ccccc3)CC2)cc1 (centres undefined)	-6.5	10.7*	3.0	5.0	0.3	0.6	0.3	9.3
Cc1cc(C)cc(NC(=O)Nc2ccc(NC(=O)c3ccccc3O)cc2)c1	-3.6	15.8*	-2.2	18.1	0.6	-2.0	6.3	13.0
COc1ccc(CCNC(=O)/C(C#N)=C2\N=C(NC(=O)c3ccco3)c3ccccc32)cc1	3.8	14.2*	-11.6	4.3	-11.4	-12.2	-0.6	2.4
Oc1ccc(/C=N/N2CCN(C3c4ccccc4-c4ccccc43)CC2)cc1O	5.4	27.6*	1.2	18.4	-3.4	0.1	13.1*	13.0
CC1CCC(C(C)C)C(OC(=O)Cn2c(-c3ccc(F)cc3)[n+](C)c3ccccc32)C1 (centres undefined)	3.4	17.0*	-20.4	-0.1	-1.2	-0.9	15.9*	5.3
CC(=O)Nc1cc(-c2cccc(C(=O)NCCN(C)C)c2)cn2c(-c3cccc(C(F)(F)F)c3)cnc12	3.8	41.6*	7.2	-0.1	0.1	·	22.7*	8.1
CCc1cc2ccc(OC)cc2nc1SCC(=O)NNC(C)=O	2.4	-0.2	-2.0	1.1	0.9	-0.7	·	·
O=C(c1ccc(COc2ccccc2Br)o1)N1N=C(C(F)F)CC1(O)C(F)F (centres undefined)	-3.5	14.5*	4.1	12.9	0.6	0.7	8.0	11.5
O=C(NCCNC(=O)C(c1ccccc1)c1ccccc1)c1ccco1	0.9	-0.8	-20.0	2.3	0.8	3.8	·	·
COc1cc(NC(=O)c2cc3c(=O)n(C)c4ccccc4c3n2C)cc(OC)c1OC	1.2	30.7*	-15.9	2.8	0.4	5.3	0.7	7.0
C=Cn1cc(CNC[C@H]2O[C@@H](n3cc(C)c(=O)[nH]c3=O)C[C@@H]2O)c(C)n1	1.3	-2.0	-2.7	4.0	0.3	·	·	·
